≈ marks a conversion by molar mass, not a printed value.
Columns and labels:
Format in all cases: functional
Staphylococcus aureus [1] = assay: Antibacterial activity against methicillin-susceptible Staphylococcus aureus clinical isolate by broth microdilution method
In short: (§1)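 MICs by CLSI broth microdilution in frozen trays pre-loaded with serial dilutions of each agent. Quality-control strains run in parallel: E. faecalis ATCC 29212 and ATCC 51299, S. aureus ATCC 29213, S. pneumoniae ATCC 49619. Comparator susceptibility categories follow CLSI breakpoints. Methicillin resistance in staphylococci assigned from the oxacillin MIC.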

Staphylococcus [2] = assay: Antibacterial activity against methicillin-resistant coagulase-negative unspeciated Staphylococcus clinical isolate by broth microdilution method; in short: as §1
Enterococcus faecium = assay: Antibacterial activity against vancomycin-susceptible Enterococcus faecium clinical isolate by broth microdilution method
In short: (§2)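 MIC by CLSI broth microdilution in frozen microtiter trays holding serial dilutions of each agent, prepared from standard laboratory powders. E. faecalis ATCC 29212 and ATCC 51299, S. aureus ATCC 29213 and S. pneumoniae ATCC 49619 run in parallel as quality-control strains. Comparator susceptibility interpreted with CLSI breakpoints.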

[3] = tested on: Staphylococcus haemolyticus; assay: Antibacterial activity against methicillin-susceptible coagulase-negative Staphylococcus haemolyticus clinical isolate by broth microdilution method; in short: as §1
Staphylococcus simulans = assay: Antibacterial activity against methicillin-resistant coagulase-negative Staphylococcus simulans clinical isolate by broth microdilution method; in short: as §1
Staphylococcus cohnii = assay: Antibacterial activity against methicillin-resistant coagulase-negative Staphylococcus cohnii clinical isolate by broth microdilution method; in short: as §1
[4] = tested on: Streptococcus intermedius; assay: Antibacterial activity against Streptococcus intermedius clinical isolate by broth microdilution method; in short: as §2
Staphylococcus xylosus [5] = assay: Antibacterial activity against methicillin-resistant coagulase-negative Staphylococcus xylosus clinical isolate by broth microdilution method; in short: as §1
Streptococcus mitis = assay: Antibacterial activity against Streptococcus mitis clinical isolate by broth microdilution method; in short: as §2
Staphylococcus aureus [6] = assay: Antibacterial activity against methicillin-resistant Staphylococcus aureus clinical isolate by broth microdilution method; in short: as §1
Staphylococcus xylosus [7] = assay: Antibacterial activity against methicillin-susceptible coagulase-negative Staphylococcus xylosus clinical isolate by broth microdilution method; in short: as §1
[8] = tested on: Streptococcus constellatus; assay: Antibacterial activity against Streptococcus constellatus clinical isolate by broth microdilution method; in short: as §2
Streptococcus agalactiae = assay: Antibacterial activity against Streptococcus agalactiae clinical isolate by broth microdilution method; in short: as §2
Staphylococcus [9] = assay: Antibacterial activity against daptomycin-nonsusceptible coagulase-negative Staphylococcus isolate 1285835 by broth microdilution method; in short: as §2
[10] = tested on: Staphylococcus epidermidis; assay: Antibacterial activity against methicillin-resistant coagulase-negative Staphylococcus epidermidis clinical isolate by broth microdilution method; in short: as §1
[11] = tested on: Staphylococcus saprophyticus; assay: Antibacterial activity against methicillin-susceptible coagulase-negative Staphylococcus saprophyticus clinical isolate by broth microdilution method; in short: as §1
Staphylococcus warneri [12] = assay: Antibacterial activity against methicillin-resistant coagulase-negative Staphylococcus warneri clinical isolate by broth microdilution method; in short: as §1
Streptococcus sanguinis = assay: Antibacterial activity against Streptococcus sanguinis clinical isolate by broth microdilution method; in short: as §2
Staphylococcus aureus [13] = assay: Antibacterial activity against daptomycin-nonsusceptible Staphylococcus aureus isolate 1171055 by broth microdilution method; in short: as §1
Mammaliicoccus sciuri = assay: Antibacterial activity against methicillin-resistant coagulase-negative Staphylococcus sciuri clinical isolate by broth microdilution method; in short: as §1
Staphylococcus warneri [14] = assay: Antibacterial activity against methicillin-susceptible coagulase-negative Staphylococcus warneri clinical isolate by broth microdilution method; in short: as §1
[15] = tested on: Staphylococcus epidermidis; assay: Antibacterial activity against methicillin-susceptible coagulase-negative Staphylococcus epidermidis clinical isolate by broth microdilution method; in short: as §1
Streptococcus pyogenes = assay: Antibacterial activity against Streptococcus pyogenes clinical isolate by broth microdilution method; in short: as §2
[16] = Antibacterial activity against Streptococcus sp. Group C clinical isolate by broth microdilution method; in short: as §2

**Q.** With `CCCCCCCCCC(=O)N[C@@H](Cc1c[nH]c2ccccc12)C(=O)N[C@H](CC(N)=O)C(=O)N[C@@H](CC(=O)O)C(=O)N[C@@H]1C(=O)NCC(=O)N[C@@H](CCCN)C(=O)N[C@@H](CC(=O)O)C(=O)N[C@H](C)C(=O)N[C@@H](CC(=O)O)C(=O)NCC(=O)N[C@H](CO)C(=O)N[C@@H]([C@H](C)CC(=O)O)C(=O)N[C@@H](CC(=O)c2ccccc2N)C(=O)O[C@@H]1C` as the molecule, how does the MIC90 (Staphylococcus aureus [1]) read?
**A.** Its MIC90 is 0.5 µg/mL (≈ 0.309 µM).

**Q.** And the MIC50 (Staphylococcus [2])?
**A.** Its MIC50 is 0.5 µg/mL (≈ 0.309 µM).

**Q.** What about the MIC90 (Staphylococcus [2]) of the same molecule?
**A.** The MIC90 was 1 µg/mL (≈ 0.617 µM).

**Q.** What about the MIC50 (Enterococcus faecium) of the same molecule?
**A.** Its MIC50 is 2 µg/mL (≈ 1.23 µM).

**Q.** And the MIC90 (Enterococcus faecium)?
**A.** Its MIC90 is 4 µg/mL (≈ 2.47 µM).

**Q.** And the MIC50 [3]?
**A.** The MIC50 was 0.5 µg/mL (≈ 0.309 µM).

**Q.** What about the MIC90 [3] of the same molecule?
**A.** Its MIC90 is 1 µg/mL (≈ 0.617 µM).

**Q.** And the MIC50 (Staphylococcus simulans)?
**A.** Its MIC50 is 0.5 µg/mL (≈ 0.309 µM).

**Q.** And the MIC90 (Staphylococcus simulans)?
**A.** Its MIC90 is 1 µg/mL (≈ 0.617 µM).

**Q.** What about the MIC50 (Staphylococcus cohnii) of the same molecule?
**A.** Its MIC50 is 0.5 µg/mL (≈ 0.309 µM).

**Q.** What about the MIC90 (Staphylococcus cohnii) of the same molecule?
**A.** The MIC90 was 1 µg/mL (≈ 0.617 µM).

**Q.** And the MIC50 [4]?
**A.** The MIC50 was 0.25 µg/mL (≈ 0.154 µM).

**Q.** What about the MIC90 [4] of the same molecule?
**A.** The MIC90 was 1 µg/mL (≈ 0.617 µM).

**Q.** What about the MIC50 (Staphylococcus xylosus [5]) of the same molecule?
**A.** Its MIC50 is 0.5 µg/mL (≈ 0.309 µM).

**Q.** What about the MIC90 (Staphylococcus xylosus [5]) of the same molecule?
**A.** The MIC90 was 1 µg/mL (≈ 0.617 µM).

**Q.** And the MIC50 (Streptococcus mitis)?
**A.** The MIC50 was 0.25 µg/mL (≈ 0.154 µM).

**Q.** And the MIC90 (Streptococcus mitis)?
**A.** Its MIC90 is 1 µg/mL (≈ 0.617 µM).

**Q.** What about the MIC50 (Staphylococcus aureus [6]) of the same molecule?
**A.** The MIC50 was 0.5 µg/mL (≈ 0.309 µM).

**Q.** What about the MIC90 (Staphylococcus aureus [6]) of the same molecule?
**A.** The MIC90 was 0.5 µg/mL (≈ 0.309 µM).

**Q.** What about the MIC50 (Staphylococcus xylosus [7]) of the same molecule?
**A.** The MIC50 was 0.5 µg/mL (≈ 0.309 µM).

**Q.** What about the MIC90 (Staphylococcus xylosus [7]) of the same molecule?
**A.** The MIC90 was 1 µg/mL (≈ 0.617 µM).

**Q.** What about the MIC50 [8] of the same molecule?
**A.** Its MIC50 is 0.25 µg/mL (≈ 0.154 µM).

**Q.** What about the MIC90 [8] of the same molecule?
**A.** Its MIC90 is 1 µg/mL (≈ 0.617 µM).

**Q.** And the MIC50 (Streptococcus agalactiae)?
**A.** Its MIC50 is 0.25 µg/mL (≈ 0.154 µM).

**Q.** And the MIC90 (Streptococcus agalactiae)?
**A.** Its MIC90 is 0.25 µg/mL (≈ 0.154 µM).

**Q.** What about the MIC (Staphylococcus [9]) of the same molecule?
**A.** Its MIC is greater than 1 µg/mL.

**Q.** What about the MIC50 [10] of the same molecule?
**A.** The MIC50 was 0.5 µg/mL (≈ 0.309 µM).

**Q.** What about the MIC90 [10] of the same molecule?
**A.** Its MIC90 is 1 µg/mL (≈ 0.617 µM).

**Q.** What about the MIC50 [11] of the same molecule?
**A.** The MIC50 was 0.5 µg/mL (≈ 0.309 µM).

**Q.** And the MIC90 [11]?
**A.** The MIC90 was 1 µg/mL (≈ 0.617 µM).

**Q.** What about the MIC50 (Staphylococcus warneri [12]) of the same molecule?
**A.** Its MIC50 is 0.5 µg/mL (≈ 0.309 µM).

**Q.** What about the MIC90 (Staphylococcus warneri [12]) of the same molecule?
**A.** The MIC90 was 1 µg/mL (≈ 0.617 µM).

**Q.** What about the MIC50 (Streptococcus sanguinis) of the same molecule?
**A.** Its MIC50 is 0.25 µg/mL (≈ 0.154 µM).

**Q.** What about the MIC90 (Streptococcus sanguinis) of the same molecule?
**A.** Its MIC90 is 1 µg/mL (≈ 0.617 µM).

**Q.** And the MIC (Staphylococcus aureus [13])?
**A.** Its MIC is greater than 1 µg/mL.

**Q.** And the MIC50 (Mammaliicoccus sciuri)?
**A.** The MIC50 was 0.5 µg/mL (≈ 0.309 µM).

**Q.** What about the MIC90 (Mammaliicoccus sciuri) of the same molecule?
**A.** The MIC90 was 1 µg/mL (≈ 0.617 µM).

**Q.** And the MIC50 (Staphylococcus warneri [14])?
**A.** Its MIC50 is 0.5 µg/mL (≈ 0.309 µM).

**Q.** What about the MIC90 (Staphylococcus warneri [14]) of the same molecule?
**A.** The MIC90 was 1 µg/mL (≈ 0.617 µM).

**Q.** And the MIC50 [15]?
**A.** Its MIC50 is 0.5 µg/mL (≈ 0.309 µM).

**Q.** And the MIC90 [15]?
**A.** Its MIC90 is 1 µg/mL (≈ 0.617 µM).

**Q.** What about the MIC50 (Streptococcus pyogenes) of the same molecule?
**A.** The MIC50 was 0.06 µg/mL (≈ 0.037 µM).

**Q.** What about the MIC90 (Streptococcus pyogenes) of the same molecule?
**A.** The MIC90 was 0.06 µg/mL (≈ 0.037 µM).

**Q.** What about the MIC50 [16] of the same molecule?
**A.** The MIC50 was 0.06 µg/mL (≈ 0.037 µM).

**Q.** And the MIC90 [16]?
**A.** Its MIC90 is 0.25 µg/mL (≈ 0.154 µM).
